The values that follow come from ChEMBL document CHEMBL4130437, “Bioassay-Guided Isolation of Antibacterial Metabolites from Emericella sp. TJ29” (J Nat Prod, 2017).

Each structure is given as a SMILES string. Values after ≈ are worked out from the molar mass of the structure shown. Active and inactive are the calls of the source. No cut-off for these calls is given here. A value given as a limit tells only on which side of the number the result lay.

Broadly, the MIC is the lowest concentration that inhibits growth of the organism.

Data set [1] relates to Enterococcus faecalis. Briefly: Antibacterial activity against Enterococcus faecalis ATCC 29212 after 16 hrs by broth microdilution method. It counts as functional. Particulars: ATCC 29212, 16 h. The method in brief: (§1)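 Broth microdilution MIC with the inoculum standardized to about 5 × 10^5 CFU/mL. Plates were incubated 16 h at 37 °C. MIC was taken as the lowest concentration with no visible bacterial growth. Each experiment was run three times.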

Data set [2] has as its system Staphylococcus aureus. The data set is described as follows: Antibacterial activity against methicillin-resistant Staphylococcus aureus ATCC 43300 after 16 hrs by broth microdilution method. It counts as functional. Particulars: ATCC 43300, 16 h. In general terms: In broth dilution the organism is exposed to a series of concentrations in liquid medium.
Data set [3] relates to Escherichia coli. The data set is described as follows: Antibacterial activity against ESBL-producing Escherichia coli ATCC 35218 after 16 hrs by broth microdilution method. Type of data set: functional. Particulars: ATCC 35218, 16 h. The method in brief:
as §1

Data set [4] deals with Pseudomonas aeruginosa. The data set is described as follows: Antibacterial activity against Pseudomonas aeruginosa ATCC 15442 after 16 hrs by broth microdilution method. Particulars: ATCC 15442, 16 h. Type of data set: functional. The method in brief:
as §1

Data set [5] concerns Klebsiella pneumoniae. Briefly: Antibacterial activity against Klebsiella pneumoniae ATCC 700603 after 16 hrs by broth microdilution method. Type of data set: functional. Particulars: Klebsiella pneumoniae, 700603, 16 h. The method in brief:
as §1

Data set [6] relates to Escherichia coli. The data set is described as follows: Bactericidal activity against ESBL-producing Escherichia coli ATCC 35218 after 2 to 24 hrs by time kill assay. It counts as functional, organism-based. The method in brief:
(§2)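 Overnight MHB culture was diluted into fresh MHB at 5 × 10^5 CFU/mL. Tubes got varied compound concentrations, with untreated inoculated medium as control, and were shaken at 37 °C. At 2, 4, 6, 8, 12 and 24 h, samples were serially diluted, plated on tryptic soy agar and incubated overnight at 37 °C, then colonies were counted. Done at least three times, mean/SD.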

The test system of data set [7] is BEAS-2B. The data set is described as follows: Cytotoxicity against human BEAS2B cells assessed as reduction in cell viability at 0.064 to 40 uM after 48 hrs by MTS assay. It counts as cell-based. The method in brief:
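BEAS-2B cells grown in RPMI-1640 or DMEM with 10% FBS at 37 °C under 5% CO2. Seeded at 1 × 10^5 cells/mL and left to adhere 12 h. Exposed to compound at various concentrations in triplicate for 48 h, with cisplatin and paclitaxel as positive controls. MTS was added for 4 h, then cells were lysed in SDS/DMF and OD read at 490 nm. IC50 by Reed–Muench.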
(In general: Tetrazolium dyes change colour on reduction, which living cells bring about.)

Data set [8] relates to Escherichia coli. The data set is described as follows: Bacteriostatic activity against ESBL-producing Escherichia coli ATCC 35218 after 2 to 24 hrs by time kill assay. Type of data set: functional, organism-based. The method in brief: as §2

`O=C(N[C@H](CO)[C@H](O)c1ccc([N+](=O)[O-])cc1)C(Cl)Cl` [CHLORAMPHENICOL] showed an MIC in data set [1] of 16 µg/mL (≈ 49.5 µM).
On to `COc1cccc2c1CO[C@@H]2C[C@@H](O)[C@@H](O)[C@H]1O[C@@H]1C`, for which the MIC in data set [2], in data set [1], in data set [3], in data set [4] and in data set [5] was greater than 128 µg/mL in each case.
In data set [3], `NCC[C@H](O)C(=O)N[C@@H]1C[C@H](N)[C@@H](O[C@H]2O[C@H](CN)[C@@H](O)[C@H](O)[C@H]2O)[C@H](O)[C@H]1O[C@H]1O[C@H](CO)[C@@H](O)[C@H](N)[C@H]1O` [AMIKACIN] yielded an MIC of 2 µg/mL (≈ 3.42 µM).
As to `C=C1[C@H]2C(=O)[C@]3(C)C=C4C(=O)OC[C@]14[C@@]1(CC[C@H]4C(C)(C)C(=O)C=C[C@]4(C)[C@H]21)C3`, the MIC in data set [2] is 64 µg/mL (≈ 163 µM); in data set [1], greater than 128 µg/mL; in data set [3] it was 32 µg/mL (≈ 81.5 µM); in data set [4], 32 µg/mL (≈ 81.5 µM); in data set [5], 64 µg/mL (≈ 163 µM).
Consider `CCC[C@H](O)[C@H](O)C[C@H]1OCc2c(OC)cccc21`, for which the MIC in data set [2] amounted to 32 µg/mL (≈ 120 µM); in data set [1] it was 32 µg/mL (≈ 120 µM); in data set [3] it was 4 µg/mL (≈ 15 µM); in data set [4] it was 4 µg/mL (≈ 15 µM); in data set [5], 16 µg/mL (≈ 60.1 µM). In data set [6], the result was Active. Also, the Activity entry in data set [7] is listed as “Non-Toxic”.
In the case of `CO/N=C(\C(=O)N[C@@H]1C(=O)N2C(C(=O)O)=C(CSc3nc(=O)c(O)nn3C)CS[C@H]12)c1csc(N)n1` [CEFTRIAXONE], the MIC in data set [4] and in data set [5] was 1 µg/mL (≈ 1.8 µM) each time.
Consider `C=C1[C@H]2C(=O)[C@@]3(C)C[C@]4(CC[C@H]5C(C)(C)C(=O)C=C[C@]5(C)[C@H]24)[C@@]12COC(=O)[C@@H]2[C@H]3O`, for which the MIC is 32 µg/mL (≈ 78 µM) in data set [2]; 32 µg/mL (≈ 78 µM) in data set [1]; 2 µg/mL (≈ 4.87 µM) in data set [3]; 8 µg/mL (≈ 19.5 µM) in data set [4]; 32 µg/mL (≈ 78 µM) in data set [5]. Moreover, the outcome in data set [8] was Active. For the same compound, in data set [7], the Activity entry is “Non-Toxic”.
As for `CCC[C@H](O)[C@H](O)C[C@H]1OCc2cccc(OC)c21`, the MIC in data set [2] was greater than 128 µg/mL; in data set [1] it was 32 µg/mL (≈ 120 µM); in data set [3], 8 µg/mL (≈ 30 µM); in data set [4], 32 µg/mL (≈ 120 µM); in data set [5] it was greater than 128 µg/mL.
For the compound `CC1(C)C(=O)C=C[C@@]2(C)[C@H]1CC[C@@]13C[C@@]4(C)C=C5C(=O)OC[C@]51[C@@]1(CO1)[C@@H](C4=O)[C@@H]23`, the MIC in data set [2] was greater than 128 µg/mL; in data set [1] it was greater than 128 µg/mL; in data set [3] it was 32 µg/mL (≈ 78.3 µM); in data set [4], 64 µg/mL (≈ 157 µM); in data set [5] it was greater than 128 µg/mL.
For the compound `COc1cccc(/C=C/[C@@H](O)[C@@H](O)[C@H]2O[C@@H]2C)c1CO`, the MIC in data set [2] is 64 µg/mL (≈ 228 µM); in data set [1] it was greater than 128 µg/mL; in data set [3], 32 µg/mL (≈ 114 µM); in data set [4] it was 32 µg/mL (≈ 114 µM); in data set [5] it was greater than 128 µg/mL.
Take `C=C1[C@H]2C(=O)[C@]3(C)C=C4C(=O)OC[C@]14[C@@]1(CC[C@H]4C(C)(C)C(=O)C=C[C@]4(C)[C@]21O)C3`: the MIC in data set [2] is greater than 128 µg/mL; in data set [1], greater than 128 µg/mL; in data set [3] it was 64 µg/mL (≈ 157 µM); in data set [4] it was greater than 128 µg/mL; in data set [5], greater than 128 µg/mL.
